What was measured:
Assay type in all cases: functional
[1] = system: PC-3; assay: Growth inhibition of human PC3 cells assessed as cell growth at 10^-4 M after 48 hrs by sulforhodamine B assay; settings: PC-3, 48 h, read-out: Activity
[2] = system: SK-MEL-28; assay: Growth inhibition of human SK-MEL-28 cells assessed as cell growth at 10^-4 M after 48 hrs by sulforhodamine B assay; settings: SK-MEL-28, 48 h, read-out: Activity
[3] = system: SF-295; assay: Growth inhibition of human SF295 cells assessed as cell growth at 10^-4 M after 48 hrs by sulforhodamine B assay; settings: SF-295, 48 h, read-out: Activity
[4] = system: NCI-H522; assay: Growth inhibition of human NCI-H522 cells assessed as cell growth at 10^-4 M after 48 hrs by sulforhodamine B assay; settings: NCI-H522, 48 h, read-out: Activity
[5] = system: UACC-62; assay: Growth inhibition of human UACC62 cells assessed as cell growth at 10^-5 M after 48 hrs by sulforhodamine B assay; settings: UACC-62, 48 h, read-out: Activity
[6] = system: MDA-MB-435; assay: Growth inhibition of human MDA-MB-435 cells assessed as cell growth at 10^-5 M after 48 hrs by sulforhodamine B assay; settings: MDA-MB-435, 48 h, read-out: Activity
[7] = system: BT-549; assay: Growth inhibition of human BT549 cells assessed as cell growth at 10^-6 M after 48 hrs by sulforhodamine B assay; settings: BT-549, 48 h, read-out: Activity
Method in brief: (§1)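 Five-dose NCI-60 run (0.01, 0.1, 1, 10 and 100 µM, as 10-fold dilutions from a DMSO stock made at 400× the top final level). Cells were grown in RPMI 1640 with 5% FBS and 2 mM glutamine and plated for 24 h. They were then exposed for 48 h at 37 °C and 5% CO2. TCA fixation was followed by SRB staining with A515 read-out. Percent growth was taken relative to time-zero and control plates.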

[8] = system: DU-145; assay: Growth inhibition of human DU145 cells assessed as cell growth at 10^-6 M after 48 hrs by sulforhodamine B assay; settings: DU-145, 48 h, read-out: Activity; method in brief: as §1
[9] = system: ACHN; assay: Growth inhibition of human ACHN cells assessed as cell growth at 10^-6 M after 48 hrs by sulforhodamine B assay; settings: read-out: Activity; method in brief: as §1
[10] = system: SK-MEL-28; assay: Growth inhibition of human SK-MEL-28 cells assessed as cell growth at 10^-6 M after 48 hrs by sulforhodamine B assay; settings: SK-MEL-28, 48 h, read-out: Activity
[11] = system: SF-268; assay: Growth inhibition of human SF268 cells assessed as cell growth at 10^-6 M after 48 hrs by sulforhodamine B assay; settings: SF-268, 48 h, read-out: Activity
[12] = system: NCI-H460; assay: Growth inhibition of human NCI-H460 cells assessed as cell growth at 10^-6 M after 48 hrs by sulforhodamine B assay; settings: NCI-H460, 48 h, read-out: Activity
[13] = system: NCI-H226; assay: Growth inhibition of human NCI-H226 cells assessed as cell growth at 10^-6 M after 48 hrs by sulforhodamine B assay; settings: NCI-H226, 48 h, read-out: Activity
[14] = system: DU-145; assay: Growth inhibition of human DU145 cells assessed as cell growth at 10^-7 M after 48 hrs by sulforhodamine B assay; settings: DU-145, 48 h, read-out: Activity; method in brief: as §1
[15] = system: ACHN; assay: Growth inhibition of human ACHN cells assessed as cell growth at 10^-7 M after 48 hrs by sulforhodamine B assay; settings: read-out: Activity; method in brief: as §1
[16] = system: UACC-62; assay: Growth inhibition of human UACC62 cells assessed as cell growth at 10^-7 M after 48 hrs by sulforhodamine B assay; settings: UACC-62, 48 h, read-out: Activity
[17] = system: SNB-75; assay: Growth inhibition of human SNB75 cells assessed as cell growth at 10^-7 M after 48 hrs by sulforhodamine B assay; settings: SNB-75, 48 h, read-out: Activity
[18] = system: SF-539; assay: Growth inhibition of human SF539 cells assessed as cell growth at 10^-7 M after 48 hrs by sulforhodamine B assay; settings: SF-539, 48 h, read-out: Activity
[19] = system: NCI-H322M; assay: Growth inhibition of human NCI-H322M cells assessed as cell growth at 10^-7 M after 48 hrs by sulforhodamine B assay; settings: read-out: Activity
[20] = system: SK-OV-3; assay: Growth inhibition of human SKOV3 cells assessed as cell growth at 10^-8 M after 48 hrs by sulforhodamine B assay; settings: SK-OV-3, 48 h, read-out: Activity
[21] = system: NCI-H226; assay: Growth inhibition of human NCI-H226 cells assessed as cell growth at 10^-8 M after 48 hrs by sulforhodamine B assay; settings: NCI-H226, 48 h, read-out: Activity
[22] = system: MOLT-4; assay: Growth inhibition of human MOLT4 cells assessed as cell growth at 10^-8 M after 48 hrs by sulforhodamine B assay; settings: MOLT-4, 48 h, read-out: Activity
[23] = Growth inhibition of human Hs 578T cells after 48 hrs by sulforhodamine B assay; settings: for CC50: read-out: LC50 (the source's name)
Method in brief: (§2)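 Adherent cells in RPMI 1640 with 5% FBS and 2 mM L-glutamine were plated at 5000–40,000 cells/well and grown 24 h. Five concentrations (0.01–100 µM, DMSO stock) were added for 48 h at 37 °C. Cells were fixed with cold TCA (10% final) and stained with SRB, read at 515 nm. GI50 came from log concentration–growth curves against time-zero and control plates.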

[24] = system: SN12C; assay: Growth inhibition of human SN12C cells after 48 hrs by sulforhodamine B assay; settings: for CC50: read-out: LC50 (the source's name); method in brief: as §2
[25] = system: ACHN; assay: Growth inhibition of human ACHN cells after 48 hrs by sulforhodamine B assay; settings: for CC50: read-out: LC50 (the source's name); method in brief: as §2
[26] = system: CAKI-1; assay: Growth inhibition of human CAKI-1 cells after 48 hrs by sulforhodamine B assay; settings: CAKI-1, 48 h, read-out: LC50 (the source's name); method in brief: as §2
[27] = system: OVCAR-8; assay: Growth inhibition of human OVCAR8 cells after 48 hrs by sulforhodamine B assay; settings: OVCAR-8, 48 h; for CC50: read-out: LC50 (the source's name)
Method in brief: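 Five-dose NCI 60 screen at 0.01, 0.1, 1, 10 and 100 µM, 48 h exposure after 24 h preincubation, in RPMI 1640 with 5% FBS and 2 mM glutamine. Fixed with TCA (10% final for adherent cells, 16% for suspension cells), stained with SRB, A515 read. Percent growth uses time-zero (Tz), control and treated plates. GI50, TGI and LC50 are read from the dose-response curves.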

[28] = system: NCI-H322M; assay: Growth inhibition of human NCI-H322M cells after 48 hrs by sulforhodamine B assay; settings: for CC50: read-out: LC50 (the source's name); method in brief: as §2
[29] = system: SR; assay: Growth inhibition of human SR cells after 48 hrs by sulforhodamine B assay; settings: for CC50: read-out: LC50 (the source's name)
Method in brief: (§3)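 Leukemia suspension cells in RPMI 1640 with 5% FBS and 2 mM L-glutamine were plated at 5000–40,000 cells/well and grown 24 h. Five concentrations (0.01–100 µM) were given for 48 h at 37 °C. Settled cells were fixed with 80% TCA (16% final) and SRB-stained, read at 515 nm. GI50 came from dose–response curves against time-zero and control plates.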

[30] = system: HL-60(TB); assay: Growth inhibition of human HL-60(TB) cells after 48 hrs by sulforhodamine B assay; settings: HL-60, 48 h; for CC50: read-out: LC50 (the source's name); method in brief: as §3

| SMILES | growth at 100 µM [1] | growth at 100 µM [2] | growth at 100 µM [3] | growth at 100 µM [4] | growth at 10 µM [5] | growth at 10 µM [6] | growth at 1 µM [7] | growth at 1 µM [8] | growth at 1 µM [9] | growth at 1 µM [10] | growth at 1 µM [11] | growth at 1 µM [12] | growth at 1 µM [13] | growth at 0.1 µM [14] | growth at 0.1 µM [15] | growth at 0.1 µM [16] | growth at 0.1 µM [17] | growth at 0.1 µM [18] | growth at 0.1 µM [19] | growth at 0.01 µM [20] | further results |
| --- | --- | --- | --- | --- | --- | --- | --- | --- | --- | --- | --- | --- | --- | --- | --- | --- | --- | --- | --- | --- | --- |
| O=S(=O)(Nc1ccc(Cl)cc1)c1ccc2nc(-c3ccccc3)c(-c3ccccc3)nc2c1 | 42% | 82% | 77% | 67% | -22% | -25% | 78% | 93% | 96% | 91% | 93% | 94% | 101% | 99% | 95% | 87% | 68% | 96% | 98% | 95% | growth at 0.01 µM [21]: 91%; growth at 0.01 µM [22]: 97%; TGI [23]: > 100 µM; CC50 [23]: > 100 µM; TGI [24]: > 100 µM; CC50 [24]: > 100 µM; TGI [25]: > 100 µM; CC50 [25]: > 100 µM; CC50 [26]: > 100 µM; TGI [27]: > 100 µM; CC50 [27]: > 100 µM; TGI [28]: > 100 µM; CC50 [28]: > 100 µM; CC50 [29]: > 100 µM; GI50 [30]: 2.09 µM; CC50 [30]: > 100 µM |
| O=S(=O)(Nc1ccccn1)c1ccc2nc(-c3ccccc3)c(-c3ccccc3)nc2c1 | 23% | 82% | 40% | 31% | -13% | -25% | 71% | 95% | 94% | 96% | 99% | 94% | 96% | 99% | 98% | 92% | 90% | 94% | 102% | 97% | growth at 0.01 µM [21]: 100%; growth at 0.01 µM [22]: 96%; GI50 [23]: 1.56 µM; CC50 [23]: > 100 µM; TGI [24]: > 100 µM; CC50 [24]: > 100 µM; TGI [25]: > 100 µM; CC50 [25]: > 100 µM; CC50 [26]: > 100 µM; GI50 [27]: 2.6 µM; TGI [27]: > 100 µM; CC50 [27]: > 100 µM; TGI [28]: > 100 µM; CC50 [28]: > 100 µM; GI50 [29]: 1.4 µM; CC50 [29]: > 100 µM; GI50 [30]: 1.71 µM; CC50 [30]: > 100 µM |

— ChEMBL document CHEMBL2407075, “Sulphonamido-quinoxalines: search for anticancer agent” (Eur J Med Chem, 2013)
